Measured values reported in ChEMBL document CHEMBL1148652, “Design of potent, orally available antagonists of the transient receptor potential vanilloid 1. Structure-activity relationships of 2-piperazin-1-yl-1H-benzimidazoles” (J Med Chem, 2006).

Legend:
[1] = target: T1, Transient receptor potential cation channel subfamily V member 1 (Rattus norvegicus, UniProt O35433); experiment: Antagonist activity against capsaicin-induced 45calcium ion uptake in CHO cells expressing rat TRPV1; type: functional, cell-based
T1 sequence (O35433 whole entry): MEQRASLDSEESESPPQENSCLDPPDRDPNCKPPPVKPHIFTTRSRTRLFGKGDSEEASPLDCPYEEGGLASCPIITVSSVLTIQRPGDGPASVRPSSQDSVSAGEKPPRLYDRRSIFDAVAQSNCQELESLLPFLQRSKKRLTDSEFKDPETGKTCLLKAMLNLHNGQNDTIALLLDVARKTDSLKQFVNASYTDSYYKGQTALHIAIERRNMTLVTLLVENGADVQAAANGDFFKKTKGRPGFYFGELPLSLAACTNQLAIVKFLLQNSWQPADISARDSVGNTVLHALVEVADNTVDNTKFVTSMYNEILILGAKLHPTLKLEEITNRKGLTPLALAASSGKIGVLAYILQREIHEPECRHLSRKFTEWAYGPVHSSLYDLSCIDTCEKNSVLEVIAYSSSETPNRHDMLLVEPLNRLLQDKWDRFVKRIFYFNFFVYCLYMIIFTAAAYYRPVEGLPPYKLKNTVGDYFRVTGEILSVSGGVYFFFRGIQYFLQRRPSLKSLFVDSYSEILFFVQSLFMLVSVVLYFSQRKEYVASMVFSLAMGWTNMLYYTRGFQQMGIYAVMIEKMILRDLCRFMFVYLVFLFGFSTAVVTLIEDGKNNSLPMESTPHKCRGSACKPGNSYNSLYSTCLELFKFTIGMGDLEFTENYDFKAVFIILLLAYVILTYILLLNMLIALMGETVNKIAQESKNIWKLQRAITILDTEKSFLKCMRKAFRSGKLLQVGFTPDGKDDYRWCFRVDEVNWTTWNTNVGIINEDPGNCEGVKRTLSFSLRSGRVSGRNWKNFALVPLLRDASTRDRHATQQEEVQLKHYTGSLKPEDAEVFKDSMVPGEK
Outline: (§1)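 CHO cells recombinantly expressing rat TRPV1; inhibition of 45Ca2+ uptake triggered by capsaicin or by acid, pH 5. Functional IC50 in nM, averaged over at least two independent experiments, each with three replicates per concentration.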

[2] = target: T1, Transient receptor potential cation channel subfamily V member 1; experiment: Antagonist activity against acid-induced 45calcium ion uptake in CHO cells expressing rat TRPV1 at pH5; type: functional, cell-based; outline: as §1

Structure (SMILES) | IC50 [1] [nM] | IC50 [2] [nM]
FC(F)(F)c1ccc2[nH]c(N3CCN(c4ncncc4Cl)CC3)nc2c1 | 2110 | > 40000
FC(F)(F)c1ccc2nc(N3CCN(c4ncccc4C(F)(F)F)CC3)[nH]c2c1 |  | 301
CCC[C@@H]1CN(c2ncccc2C(F)(F)F)CCN1c1nc2cc(C(F)(F)F)ccc2[nH]1 |  | > 4000
FC(F)(F)c1ccc(CNc2cc3[nH]c(N4CCN(c5ncccc5C(F)(F)F)CC4)nc3cc2C(F)(F)F)cc1 | 94 | 141
FC(F)(F)c1cc(N2CCOCC2)c2[nH]c(N3CCN(c4ncccc4C(F)(F)F)CC3)nc2c1 | 50 | 95
FC(F)(F)c1cccnc1N1CCN(c2nc3ccc(Cl)cc3[nH]2)CC1 | 1130 | 17300
C[C@@H]1CN(c2ncccc2Br)CCN1c1nc2c(-c3cc(F)c(F)c(F)c3)cc(C(F)(F)F)cc2[nH]1 | 6.7 | 2.6
FC(F)(F)c1cnc2nc(N3CCN(c4ncccc4C(F)(F)F)CC3)[nH]c2c1 | 1550 | 884
FC(F)(F)c1ccc2[nH]c(N3CCN(c4ccncc4C(F)(F)F)CC3)nc2c1 | 2380 | 2850
CN(C)c1ccc(-c2cc(C(F)(F)F)cc3[nH]c(N4CCN(c5ncccc5C(F)(F)F)CC4)nc23)cc1 | 108 | 69
N#Cc1cccnc1N1CCN(c2nc3cc(C(F)(F)F)ccc3[nH]2)CC1 | 6290 | 7080
O=[N+]([O-])c1cc(C(F)(F)F)cc2[nH]c(N3CCN(c4ncccc4C(F)(F)F)CC3)nc12 | 1660 | 878
C[C@@H]1CN(c2ncc(C(O)c3ccccc3)cc2C(F)(F)F)CCN1c1nc2c(-c3cc(F)c(F)c(F)c3)cc(C(F)(F)F)cc2[nH]1 (stereo partly drawn) | 2.8 | 3.7
C=Cc1cnc(N2CCN(c3nc4c(-c5cc(F)c(F)c(F)c5)cc(C(F)(F)F)cc4[nH]3)[C@H](C)C2)c(Cl)c1 | 1.3 | 1.7
C[C@H](O)c1cnc(N2CCN(c3nc4c(-c5cc(F)c(F)c(F)c5)cc(C(F)(F)F)cc4[nH]3)[C@H](C)C2)c(Cl)c1 | 2.6 | 3
FC(F)(F)c1ccc2[nH]c(N3CCN(c4ncccc4C(F)(F)F)CC3)nc2n1 | 1090 | 1410
FC(F)(F)c1cccnc1N1CCN(c2nc3ccc(Br)cc3[nH]2)CC1 | 123 | 194
FC(F)(F)Oc1cccc(-c2cc(C(F)(F)F)cc3[nH]c(N4CCN(c5ncccc5C(F)(F)F)CC4)nc23)c1 | 26 | 21
FC(F)(F)c1cc(-c2ccncc2)c2[nH]c(N3CCN(c4ncccc4C(F)(F)F)CC3)nc2c1 | 267 | 188
C[C@@H]1CN(c2ncc(Br)cc2Cl)CCN1c1nc2c(-c3cc(F)c(F)c(F)c3)cc(C(F)(F)F)cc2[nH]1 | 3.4 | 3.3
C[C@@H]1CN(c2ncc([C@@H](C)O)cc2Cl)CCN1c1nc2c(-c3cc(F)c(F)c(F)c3)cc(C(F)(F)F)cc2[nH]1 | 0.6 | 2.3
Fc1cc(-c2cc(C(F)(F)F)cc3[nH]c(N4CCN(c5ncccc5C(F)(F)F)CC4)nc23)cc(F)c1F | 33 | 26
Cc1cccnc1N1CCN(c2nc3ccc(C(F)(F)F)cc3[nH]2)CC1 | 402 | 1140
C[C@@H]1CN(c2nc3c(-c4cc(F)c(F)c(F)c4)cc(C(F)(F)F)cc3[nH]2)CCN1c1ncccc1Br | 4.3 | 1.8
Fc1cc(CNc2cc(C(F)(F)F)cc3[nH]c(N4CCN(c5ncccc5C(F)(F)F)CC4)nc23)cc(F)c1F | 132 | 81
FC(F)(F)c1ccc2[nH]c(N3CCN(c4cccc(C(F)(F)F)n4)CC3)nc2c1 | > 40000 | > 40000
Cc1ccc2[nH]c(N3CCN(c4ncccc4C(F)(F)F)CC3)nc2c1 |  | > 4000
CC(C)(C)c1ccc(-c2cc(C(F)(F)F)cc3[nH]c(N4CCN(c5ncccc5C(F)(F)F)CC4)nc23)cc1 |  | 4
Nc1cc(C(F)(F)F)cc2[nH]c(N3CCN(c4ncccc4C(F)(F)F)CC3)nc12 |  | > 4000
